According to ChEMBL document CHEMBL2040797, “Synthesis of benzimidazoles bearing oxadiazole nucleus as anticancer agents” (2012):

Columns and labels:
Assay type in all cases: functional
NCI-H460 = experiment: Cytotoxicity against human NCI-H460 cells after 48 hrs by sulforhodamine B assay; conditions: NCI-H460, 48 h
Procedure, shortened: (§1)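 NCI 60-panel screen. Cells were grown in RPMI 1640 with 5% FBS and L-glutamine and plated at 5000–40,000 cells/well according to doubling time. They were preincubated 24 h at 37 °C, 5% CO2, then exposed 48 h to five 10-fold dilutions. Adherent cells were fixed with cold TCA, final 10%; suspension cells were fixed after settling. Cells were stained with 0.4% SRB and read at 515 nm. Tz/C/Ti growth curves gave GI50, TGI and LC50.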

SR = experiment: Cytotoxicity against human SR cells after 48 hrs by sulforhodamine B assay; procedure, shortened: as §1
HL-60(TB) = experiment: Cytotoxicity against human HL-60(TB) cells after 48 hrs by sulforhodamine B assay; conditions: HL-60, 48 h
Procedure, shortened: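 NCI 60-panel five-dose assay. Cells are grown in RPMI 1640 with 5% FBS and L-glutamine. They are plated at 5000–40,000 cells/well according to doubling time and pre-incubated 24 h at 37 °C, 5% CO2. DMSO-stock compound is added at five 10-fold or ½-log dilutions for 48 h. Settled suspension cells are fixed, then SRB-stained and read at 515 nm. Percent growth is computed from time-zero, control and treated absorbances, and LC50 is taken where protein falls 50% below the starting level.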

A498 [1] = experiment: Growth inhibition of human A498 cells at 10 uM after 48 hrs by sulforhodamine B assay; conditions: A498, 48 h, read-out: GI
Procedure, shortened: (§2)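 NCI one-dose primary screen at 10 (printed mM) across the 60-line panel. Cells in RPMI 1640 with 5% FBS and 2 mM L-glutamine, plated at 5000–40,000 cells/well and incubated 24 h before dosing. Exposure 48 h at 37 °C, 5% CO2. Adherent cells were fixed with cold TCA, suspension cells fixed after settling. SRB stain, absorbance 515 nm. Reported as percent growth of treated cells relative to control.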

NCI/ADR-RES = experiment: Cytotoxicity against human NCI/ADR-RES cells after 48 hrs by sulforhodamine B assay; procedure, shortened: as §1
SN12C = experiment: Cytotoxicity against human SN12C cells after 48 hrs by sulforhodamine B assay; procedure, shortened: as §1
A498 [2] = experiment: Cytotoxicity against human A498 cells after 48 hrs by sulforhodamine B assay; conditions: A498, 48 h; procedure, shortened: as §1
SF-295 = experiment: Growth inhibition of human SF295 cells at 10 uM after 48 hrs by sulforhodamine B assay; conditions: SF-295, 48 h, read-out: GI; procedure, shortened: as §2
UACC-62 = experiment: Growth inhibition of human UACC62 cells at 10 uM after 48 hrs by sulforhodamine B assay; conditions: UACC-62, 48 h, read-out: GI
Procedure, shortened: (§3)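 NCI-60 single-dose screen. Cells grown in RPMI 1640 with 5% FBS and L-glutamine, plated at 5000–40,000 cells/well by doubling time, and preincubated 24 h at 37 °C, 5% CO2. Compound stocks in DMSO, added at one concentration, then incubated 48 h. Adherent cells fixed with cold TCA (10% final), stained with 0.4% SRB, dye solubilized in 10 mM Tris base, A515 read. Reported as percent growth relative to untreated control.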

HOP-62 = experiment: Cytotoxicity against human HOP62 cells after 48 hrs by sulforhodamine B assay; conditions: HOP-62, 48 h; procedure, shortened: as §1
786-0 = experiment: Growth inhibition of human 786-0 cells at 10 uM after 48 hrs by sulforhodamine B assay; conditions: 786-0, 48 h, read-out: GI; procedure, shortened: as §2
TK-10 = experiment: Growth inhibition of human TK10 cells at 10 uM after 48 hrs by sulforhodamine B assay; conditions: TK-10, 48 h, read-out: GI; procedure, shortened: as §3
T47D = experiment: Cytotoxicity against human T47D cells after 48 hrs by sulforhodamine B assay; procedure, shortened: as §1
MDA-MB-468 = experiment: Growth inhibition of human MDA-MB-468 cells at 10 uM after 48 hrs by sulforhodamine B assay; conditions: MDA-MB-468, 48 h, read-out: GI; procedure, shortened: as §2
A549 = experiment: Cytotoxicity against human A549 cells after 48 hrs by sulforhodamine B assay; conditions: A549, 48 h; procedure, shortened: as §1
MDA-MB-435 = experiment: Cytotoxicity against human MDA-MB-435 cells after 48 hrs by sulforhodamine B assay; conditions: MDA-MB-435, 48 h; procedure, shortened: as §1
UO-31 = experiment: Cytotoxicity against human UO31 cells after 48 hrs by sulforhodamine B assay; conditions: UO-31, 48 h
Procedure, shortened: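 NCI 60 panel five-dose screen. Cells in RPMI 1640 with 5% FBS and 2 mM L-glutamine, plated at 5000–40,000 cells/well and preincubated 24 h. Compounds were tested at five 10-fold concentrations (0.01–100) for 48 h at 37 °C, 5% CO2. Cells were fixed with TCA and stained with SRB, absorbance 515 nm. GI50, TGI and LC50 were taken from % growth curves against time-zero and control.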

OVCAR-8 = experiment: Cytotoxicity against human OVCAR8 cells after 48 hrs by sulforhodamine B assay; conditions: OVCAR-8, 48 h; procedure, shortened: as §1
SK-OV-3 = experiment: Cytotoxicity against human SKOV3 cells after 48 hrs by sulforhodamine B assay; conditions: SK-OV-3, 48 h; procedure, shortened: as §1
COLO 205 = experiment: Cytotoxicity against human COLO205 cells after 48 hrs by sulforhodamine B assay; conditions: COLO 205, 48 h; procedure, shortened: as §1
MCF7 = experiment: Cytotoxicity against human MCF7 cells after 48 hrs by sulforhodamine B assay; conditions: MCF7, 48 h; procedure, shortened: as §1
LOX IMVI = experiment: Cytotoxicity against human LOXIMVI cells after 48 hrs by sulforhodamine B assay; procedure, shortened: as §1
HCT-116 = experiment: Growth inhibition of human HCT116 cells at 10 uM after 48 hrs by sulforhodamine B assay; conditions: HCT-116, 48 h, read-out: GI; procedure, shortened: as §2
NCI-H322M = experiment: Growth inhibition of human NCI-H322M cells at 10 uM after 48 hrs by sulforhodamine B assay; conditions: read-out: GI; procedure, shortened: as §2
[3] = read-out: LC50 (the source's name)

`O=C(CCc1nnc(-c2ccc(Cl)cc2Cl)o1)c1nc2ccccc2[nH]1` was tested, and the GI50 (NCI-H460) was 4.99 µM, the TGI (NCI-H460) was 28.6 µM and the CC50 (NCI-H460; [3]) was 100 µM. It also gave a GI50 (SR) of 2.63 µM, a TGI (SR) of 15.2 µM and a CC50 (SR; [3]) of 100 µM. For the same molecule, the GI50 (HL-60(TB)) was 2.23 µM, the TGI (HL-60(TB)) was 19.3 µM and the CC50 (HL-60(TB); [3]) was 100 µM. The inhibition of growth at 10 µM (A498 [1]) was 41.6%, the GI50 (NCI/ADR-RES) was 5.4 µM and the TGI (NCI/ADR-RES) was 100 µM. The CC50 (NCI/ADR-RES; [3]) was 100 µM, the GI50 (SN12C) was 6.22 µM and the TGI (SN12C) was 56.9 µM. For the same molecule, the CC50 (SN12C; [3]) was 100 µM, the GI50 (A498 [2]) was 1.53 µM and the TGI (A498 [2]) was 10.1 µM. It also gave a CC50 (A498 [2]; [3]) of 100 µM, an inhibition of growth at 10 µM (SF-295) of 40.5% and an inhibition of growth at 10 µM (UACC-62) of 57.7%. It also gave a GI50 (HOP-62) of 7.67 µM, a TGI (HOP-62) of 41.3 µM and a CC50 (HOP-62; [3]) of 100 µM. The inhibition of growth at 10 µM (786-0) was 26.2%, the inhibition of growth at 10 µM (TK-10) was 36% and the GI50 (T47D) was 3.34 µM. It also gave a TGI (T47D) of 60 µM, a CC50 (T47D; [3]) of 100 µM and an inhibition of growth at 10 µM (MDA-MB-468) of 102%. It also gave a GI50 (A549) of 10.4 µM, a TGI (A549) of 100 µM and a CC50 (A549; [3]) of 100 µM. For the same molecule, the GI50 (MDA-MB-435) was 2 µM, the TGI (MDA-MB-435) was 4.77 µM and the CC50 (MDA-MB-435; [3]) was 100 µM. It also gave a GI50 (UO-31) of 6.71 µM, a TGI (UO-31) of 32.9 µM and a CC50 (UO-31; [3]) of 100 µM. For the same molecule, the GI50 (OVCAR-8) was 9.26 µM, the TGI (OVCAR-8) was 100 µM and the CC50 (OVCAR-8; [3]) was 100 µM. For the same molecule, the GI50 (SK-OV-3) was 4.6 µM, the TGI (SK-OV-3) was 30.5 µM and the CC50 (SK-OV-3; [3]) was 100 µM. The GI50 (COLO 205) was 2.66 µM, the TGI (COLO 205) was 7.08 µM and the CC50 (COLO 205; [3]) was 100 µM. It also gave a GI50 (MCF7) of 4.57 µM, a TGI (MCF7) of 100 µM and a CC50 (MCF7; [3]) of 100 µM. For the same molecule, the GI50 (LOX IMVI) was 4.03 µM, the TGI (LOX IMVI) was 39.8 µM and the CC50 (LOX IMVI; [3]) was 100 µM. It also gave an inhibition of growth at 10 µM (HCT-116) of 77.9% and an inhibition of growth at 10 µM (NCI-H322M) of 24%.
